# Measured values as given in PMC11865470 (Communications Biology, 2025).
# Where a chain is given by its changes, count along the chain named. Like-named read-outs stand apart in the source and are kept apart here.
# Key:
# [1] = biological target: T1, mouse Otop1 (mOtop1) channels (Mus musculus, UniProt Q80VM9); format: cell-based; conditions: read-out: IC50, inhibition of mOtop1 currents, n = 5-6
# T1 sequence (Q80VM9 1-600): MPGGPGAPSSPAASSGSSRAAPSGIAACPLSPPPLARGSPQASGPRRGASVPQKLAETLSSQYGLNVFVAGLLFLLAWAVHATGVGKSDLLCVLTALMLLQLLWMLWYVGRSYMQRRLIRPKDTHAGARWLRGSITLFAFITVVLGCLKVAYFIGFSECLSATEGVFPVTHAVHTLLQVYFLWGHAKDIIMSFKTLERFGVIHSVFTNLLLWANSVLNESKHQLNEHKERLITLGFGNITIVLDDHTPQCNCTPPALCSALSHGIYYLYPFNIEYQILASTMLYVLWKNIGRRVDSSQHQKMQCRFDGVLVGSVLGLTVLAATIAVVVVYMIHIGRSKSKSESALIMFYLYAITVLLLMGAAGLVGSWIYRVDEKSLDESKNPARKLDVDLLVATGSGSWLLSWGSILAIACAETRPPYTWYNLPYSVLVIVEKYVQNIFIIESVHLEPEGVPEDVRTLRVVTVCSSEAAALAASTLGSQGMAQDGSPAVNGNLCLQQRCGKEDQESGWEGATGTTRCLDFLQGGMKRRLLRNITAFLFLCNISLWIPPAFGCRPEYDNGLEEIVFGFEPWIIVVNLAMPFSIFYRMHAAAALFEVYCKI
# mOtop1/R554A = biological target: T2, mOtop1/R554A (Mus musculus, UniProt Q80VM9, R554A); test: patch-clamp, mOtop1 mutant; format: cell-based; conditions: 1 mM Zn2+
# T2 sequence (Q80VM9 1-600 R554A): T1 sequence (Q80VM9 1-600) with R554A
# Otop1 channel = conditions: cited from earlier work
# [2] = biological target: T3, mOtop1 channels co-expressed in HEK293 cells (Mus musculus, UniProt Q80VM9); test: live cell intracellular pH imaging; format: cell-based; conditions: pH 5.0; mOtop1 transfected cells
# T3 sequence (Q80VM9 1-600): T1 sequence (Q80VM9 1-600)
# In short: (§1)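 HEK293 cells were electroporated (180 V, 25 ms) with pHmScarlet-mTurquise2, with or without mOtop1, and imaged 24 h later. Cells sat in pH 7.4 solution (mM: 140 KCl, 10 NaCl, 1 MgCl2, 20 HEPES), then were shifted to pH 8.5 (Tris), 6.0 (MES) or 5.0 (HomoPIPES). Test compound was 10 μM in the stimulus solution, with acetic acid pH 5.0 as positive control. FpHmScarlet/FmTurquise2 ratio read every 2 s.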
# [3] = test system: HEK293 cells expressing merely pHmScarlet-mTurquise2; test: live cell intracellular pH imaging; format: cell-based; conditions: pH 5.0; nontransfected cells
# In short: as §1
# mOtop1 channel = conditions: read-out: EC50, activating Otop1 currents; neutral and acidic conditions; cited from earlier work
structure (smiles),measurement,setting,value
[Zn+2] [Zn^2+],IC50,[1]; currents activated by pH 5.5 alone,72 ± 9 µM
same,IC50,[1]; currents activated by pH 5.5 with 10 μM MFaN,58 ± 13 µM
same,effect on mOtop1/R554A currents,mOtop1/R554A,significantly inhibited
Nc1c(S(=O)(=O)O)cc(Nc2ccc(Nc3nc(Cl)nc(Nc4ccccc4S(=O)(=O)O)n3)c(S(=O)(=O)O)c2)c2c1C(=O)c1ccccc1C2=O [Cibacron Blue 3G-A],action on Otop1,Otop1 channel,moderate antagonist
"CC(=O)O [acetic acid, reference compound]","pHi change, positive control",[2],triggered dramatical pHi dropdown
same,"pHi change, positive control",[3],triggered dramatical pHi dropdown
Cc1ccc(C(C)C)cc1O [carvacrol],EC50,mOtop1 channel,~700 µM
